In the library only some 9.6% were active in any assay of this set; here they are far more common.
MT stabilizer: microtubule stabilizers in HeLa cells, primary screen, imaging, high-content imaging; hit rate 0.83% among 200,000; HeLa tubulin immunostaining HCS, 24 h; share of cells brighter than vehicle mean+2SD; % tubulin-high responders, % at 10 µM;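 active = plate Z-score above 3 for both tubulin-high and condensed-nucleus cell shares, with cell loss under 80%, at 10 µM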;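 note: anti alpha tubulin signal scored within the nucleus-defined area of each cell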
b-catenin transl: modulators of beta-catenin nuclear translocation, primary screen, imaging, HeLa cells, immunofluorescence, high-content | AID 1665, 2009 | nuclear translocation activity, % at 5 µM | hit rate 0.3% among 190,000;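 active = nuclear translocation activity above 50% at 5 µM, with a well cell count of 50 or more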;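 note: per-cell ratio of nuclear to cytoplasmic median beta-catenin stain intensity; plate controls were DMSO negative control for no effect and GSK-3 inhibitor IX positive control for full effect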
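System: HeLa cells, endogenous beta-catenin; compound dosing: 5 µM primary single dose, 0.1% DMSO, 0.02–20 µM confirmation series; incubation: 24 h compound exposure at 37°C, 5% CO2; signal: beta-catenin immunofluorescence imaging with DAPI; evaluation: % activation, nuclear-to-cytoplasmic median beta-catenin signal ratio per cell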
L major viab: Leishmania major promastigote growth inhibition, primary screen | Leishmania major promastigotes, resazurin fluorescence viability | inhibition, % at 10 µM | hit rate 9% among 200,000; in the data active = inhibition above about 50%;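 note: promastigotes grown with compound for 44 hours at 28 °C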
APP 5UTR inh: inhibitors of APP translation via 5'UTR reporter, primary screen, APP 5'UTR luciferase, SH-SY5Y cells; SH-SY5Y APP 5'UTR-luciferase reporter, luminescence; inhibition, % at 2 µM; hit rate 0.82% among 190,000; AID 1285, 2008;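 active = inhibition above a set limit, derived from the sample mean plus 3 SD, cut at about 45% in these data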
BaF3 parental: parental Ba/F3 cell viability inhibition, counter-screen for JAK2V617F inhibitor project, murine pro-B, CellTiter-Glo luminescence | AID 1486, 2009 | inhibition, % at 5.6 µM | hit rate 1.1% among 220,000 | CellTiter-Glo ATP luminescence;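 active = inhibition above a per-campaign cutoff, the mean inhibition of all tested compounds plus 3 SD, cut at about 27% in these data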;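 note: 0% = DMSO wells and 100% = JAK Inhibitor I control wells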
Ba/F3 V617F tox: reduced viability of JAK2V617F-dependent Ba/F3 cells, primary screen, JAK2V617F inhibitor project, cell-based, Ba/F3 EpoR-JAK2V617F, luminescence; ATP luminescence; inhibition, % at 5.6 µM; hit rate 1.1% among 220,000;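 active = inhibition above the campaign mean plus 3 SD over all tested compounds, cut at about 24% in these data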;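 note: cytokine-independent growth of Ba/F3 cells driven by EpoR plus mutant JAK2; 0% = DMSO-treated cells and 100% = JAK inhibitor I control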
Active calls of the source: *.

For CC(C)C(=O)N1CCC(CN=Cc2c(O)n(C3CCCCC3)c(=O)n(C3CCCCC3)c2=O)CC1 the results were MT stabilizer 7.1, b-catenin transl -1.4, L major viab 100.0*, APP 5UTR inh 1.5, BaF3 parental 3.1 and Ba/F3 V617F tox 2.3.
CCC(=O)/C=C1/Sc2ccccc2N1CC was read as MT stabilizer 2.9, b-catenin transl 1.0, L major viab 49.4, APP 5UTR inh 29.4, BaF3 parental 2.4 and Ba/F3 V617F tox 0.2.
`CCOC(=O)C1(C)NC(c2ccco2)C2C(=O)N(CC)C(=O)C21` (stereo not drawn) gave MT stabilizer 2.1, b-catenin transl -0.2, L major viab -3.9, APP 5UTR inh 0.5, BaF3 parental 4.0 and Ba/F3 V617F tox -2.5.
For CCN/N=C(\Cc1nc2ccccc2[nH]1)c1ccccc1 the results were MT stabilizer 3.3, b-catenin transl -2.0, L major viab 74.7*, APP 5UTR inh -13.2, BaF3 parental 2.8 and Ba/F3 V617F tox -2.2.
CSc1ccc(S(=O)(=O)N(C)Cc2ccccc2)cc1 was read as MT stabilizer 4.4, b-catenin transl -4.0, L major viab 4.0, APP 5UTR inh -17.8, BaF3 parental 2.9 and Ba/F3 V617F tox -1.0.
For O=S(=O)(c1ccc(-c2csc(-c3cccnc3)n2)cc1)N1CCCC1 the results were MT stabilizer 2.5, b-catenin transl -0.3, L major viab 14.7, APP 5UTR inh -15.0, BaF3 parental 4.8 and Ba/F3 V617F tox 2.5.
CCOc1cc(NC(=S)Nc2ccccc2OC)c(OCC)cc1NC(=O)c1ccccc1C was read as MT stabilizer 1.5, b-catenin transl -0.5, L major viab 97.0*, APP 5UTR inh 20.0, BaF3 parental 12.0 and Ba/F3 V617F tox 4.4.
O=S(=O)(NCCSc1ccccn1)c1ccc(Br)cc1 was read as MT stabilizer 0.8, b-catenin transl -3.2, L major viab -7.5, APP 5UTR inh -11.1, BaF3 parental 3.4 and Ba/F3 V617F tox -5.4.
For CSc1ccc(CN(C)CC(=O)Nc2c(F)cccc2F)cc1 the results were MT stabilizer 2.8, b-catenin transl -2.8, L major viab -5.7, APP 5UTR inh 11.5, BaF3 parental 2.6 and Ba/F3 V617F tox 3.6.
N#Cc1c(NC(=O)c2ccccc2)sc2c1CCC2 was read as MT stabilizer 33.1*, L major viab -3.1, APP 5UTR inh -109.3, BaF3 parental 27.8* and Ba/F3 V617F tox 37.2*.
`O=C(CSc1n[nH]c(=O)[nH]c1=O)Nc1ccc(C(=O)O)cc1` gave MT stabilizer 1.7, b-catenin transl -6.1, L major viab 6.5, APP 5UTR inh -5.7, BaF3 parental 0.8 and Ba/F3 V617F tox -2.5.
`COc1cc(CC2COC(c3ccc(O)c(OC)c3)C2COC(C)=O)ccc1O` (stereo not drawn) gave b-catenin transl 2.5.
Screening CC(C)[C@H](NC(=O)c1cccc(S(=O)(=O)N2CCOCC2)c1)C(=O)Nc1nccs1 returned MT stabilizer 3.6, b-catenin transl -2.6, L major viab -10.7, APP 5UTR inh -9.5, BaF3 parental 1.5 and Ba/F3 V617F tox 1.3.
`CC(=O)Nc1nc(-c2cc([N+](=O)[O-])cs2)cs1` gave MT stabilizer 3.1, b-catenin transl -0.3, L major viab 74.8*, APP 5UTR inh 11.7, BaF3 parental 4.7 and Ba/F3 V617F tox -0.9.
CC(C)Cc1nnc(NC(=O)CCC(=O)N2CCN(S(=O)(=O)c3ccccc3)CC2)s1 was read as MT stabilizer 3.7, b-catenin transl -1.1, L major viab 51.9*, APP 5UTR inh 12.7, BaF3 parental 0.6 and Ba/F3 V617F tox -3.5.
Screening Cc1ccc(C(=O)CCNc2ccc(F)c(Cl)c2)o1 returned MT stabilizer 1.9, b-catenin transl 2.4, L major viab 9.8, APP 5UTR inh -31.3, BaF3 parental 57.7* and Ba/F3 V617F tox 46.4*.

Assay outcomes as filed in PubChem BioAssay.
